This note sets out measurements from ChEMBL document CHEMBL6109036, “Azo derivatives of monoterpenes as anti-Helicobacter pylori agents: from synthesis to structure-based target investigation” (RSC Med Chem, 2025).

In brackets after ≈: the same amount, converted by molar mass. A value given as a limit tells only on which side of the number the result lay.

Common to all, as to assay type: functional
Test [1] deals with Helicobacter pylori. Nature of the test: Bactericidal activity against Helicobacter pylori NCTC 11637 measured after 72 hrs of incubation under microaerophilic conditions by modified broth dilution method. The following applies: read-out: MBC99.9. In outline:
(§1)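 H. pylori (NCTC 11637, F1, 23, F4). Wells with no visible growth in the MIC assay spotted (10 μL) onto Skirrow agar. Plates incubated 72 h at 37 °C, microaerophilic, 100% humidity. MBC = concentration killing 99.9% of the initial inoculum. Triplicate, on at least three different days.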

The subject of test [2] is Helicobacter pylori. As to the kind of experiment: Anti-bacterial activity against Helicobacter pylori NCTC 11637 measured after 72 hrs incubation by modified broth dilution method.
In test [3] the test system is Helicobacter pylori. As to the kind of experiment: Anti-bacterial activity against Helicobacter pylori Clinical isolate F4 measured after 72 hrs incubation by modified broth dilution method.
Test [4] deals with Helicobacter pylori. As to the kind of experiment: Anti-bacterial activity against Helicobacter pylori measured after 72 hrs incubation by modified broth dilution method.
For test [5], the system named is Helicobacter pylori. As to the kind of experiment: Bactericidal against Helicobacter pylori Clinical isolate F4 measured after 72 hrs of incubation under microaerophilic conditions by modified broth dilution method. The following applies: read-out: MBC99.9. The essentials:
as §1

Test [6] relates to Helicobacter pylori. Nature of the test: Bactericidal activity against Helicobacter pylori Clinical isolate 23 measured after 72 hrs of incubation under microaerophilic conditions by modified broth dilution method. The following applies: read-out: MBC99.9. In outline: as §1
Test [7] concerns Helicobacter pylori. Nature of the test: Bactericidal activity against Helicobacter pylori Clinical isolate F1 measured after 72 hrs of incubation under microaerophilic conditions by modified broth dilution method. The following applies: read-out: MBC99.9. In outline:
as §1

In test [8] the test system is Helicobacter pylori. As to the kind of experiment: Bactericidal against Helicobacter pylori measured after 72 hrs of incubation under microaerophilic conditions by modified broth dilution method. The following applies: for MBC: Helicobacter pylori, read-out: MBC99.9. In outline:
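Wells with no visible growth in the MIC assay spotted (10 μL) onto Skirrow agar. Plates incubated 72 h at 37 °C, microaerophilic, 100% humidity. Triplicate, on at least three different days.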

Test [9] concerns Helicobacter pylori. As to the kind of experiment: Anti-bacterial activity against Helicobacter pylori Clinical isolate F1 measured after 72 hrs incubation by modified broth dilution method.
Test [10] has as its system Helicobacter pylori. Nature of the test: Anti-bacterial activity against Helicobacter pylori Clinical isolate 23 measured after 72 hrs incubation by modified broth dilution method.

With `Cc1cc(O)c(C(C)C)cc1/N=N/c1ccccc1Cl`, the MBC with Helicobacter pylori [1] came to 4 µg/mL (≈ 13.9 µM); in the test on Helicobacter pylori [5], 4 µg/mL (≈ 13.9 µM); with Helicobacter pylori [6], 8 µg/mL (≈ 27.7 µM); in the test on Helicobacter pylori [7], 4 µg/mL (≈ 13.9 µM). Also, the MIC in the test with Helicobacter pylori [2], with Helicobacter pylori [3], against Helicobacter pylori [9] and in the test with Helicobacter pylori [10] was 4 µg/mL (≈ 13.9 µM) throughout. The molecule further gave an MIC50 in the test on Helicobacter pylori [4] of 4 µg/mL (≈ 13.9 µM). Also, the MIC90 against Helicobacter pylori [4] came out at 4 µg/mL (≈ 13.9 µM). This molecule yielded an MBC90 with Helicobacter pylori [8] of 8 µg/mL (≈ 27.7 µM).

With `COc1cccc(C=O)c1O`, the MBC came to 16 µg/mL (≈ 105 µM) with Helicobacter pylori [1]; 8 µg/mL (≈ 52.6 µM) in the test with Helicobacter pylori [5]; 16 µg/mL (≈ 105 µM) in the test on Helicobacter pylori [6]; 4 µg/mL (≈ 26.3 µM) in the test on Helicobacter pylori [7]; 16 µg/mL (≈ 105 µM) in the test on Helicobacter pylori [8]. For the same molecule, the minimum inhibitory concentration (MIC) in the test on Helicobacter pylori [2] stood at 8 µg/mL (≈ 52.6 µM); against Helicobacter pylori [3], 8 µg/mL (≈ 52.6 µM); in the test with Helicobacter pylori [9], 4 µg/mL (≈ 26.3 µM); against Helicobacter pylori [10], 16 µg/mL (≈ 105 µM). For the same molecule, in the test with Helicobacter pylori [4], the MIC50 amounted to 8 µg/mL (≈ 52.6 µM). The same molecule showed an MIC90 against Helicobacter pylori [4] of 16 µg/mL (≈ 105 µM).

For the molecule `COc1cc(C=O)cc(/N=N/c2cccc(Cl)c2)c1O`, the MBC in the test on Helicobacter pylori [1] is more than 128 µg/mL; in the test with Helicobacter pylori [5], 128 µg/mL (≈ 440 µM); with Helicobacter pylori [6] it was 128 µg/mL (≈ 440 µM); in the test with Helicobacter pylori [7], 128 µg/mL (≈ 440 µM). The MIC in the test with Helicobacter pylori [2], in the test with Helicobacter pylori [3], in the test on Helicobacter pylori [9] and against Helicobacter pylori [10] was 128 µg/mL (≈ 440 µM) throughout. Besides, in the test with Helicobacter pylori [4], the MIC50 came to 128 µg/mL (≈ 440 µM). The MIC90 against Helicobacter pylori [4] is more than 128 µg/mL. Further, the MBC90 in the test on Helicobacter pylori [8] was more than 128 µg/mL.

Turning to `COc1cc(C=O)cc(/N=N/c2ccccc2Cl)c1O`, the MBC turned out to be 64 µg/mL (≈ 220 µM) in the test on Helicobacter pylori [1], 64 µg/mL (≈ 220 µM) in the test on Helicobacter pylori [5], 64 µg/mL (≈ 220 µM) in the test with Helicobacter pylori [6] and 16 µg/mL (≈ 55 µM) in the test with Helicobacter pylori [7]. The MIC came out at 64 µg/mL (≈ 220 µM) against Helicobacter pylori [2], 64 µg/mL (≈ 220 µM) against Helicobacter pylori [3], 16 µg/mL (≈ 55 µM) in the test on Helicobacter pylori [9] and 64 µg/mL (≈ 220 µM) against Helicobacter pylori [10]. Besides, in the test with Helicobacter pylori [4], the MIC50 came to 64 µg/mL (≈ 220 µM). The same molecule displayed an MIC90 in the test on Helicobacter pylori [4] of 64 µg/mL (≈ 220 µM). In the test with Helicobacter pylori [8], this molecule gave an MBC90 of 64 µg/mL (≈ 220 µM).

Turning to `Cc1cc(/N=N/c2ccccc2Cl)c(C(C)C)c(/N=N/c2ccccc2Cl)c1O`, the MBC in the test with Helicobacter pylori [1] was 128 µg/mL (≈ 300 µM); with Helicobacter pylori [5], more than 128 µg/mL; in the test with Helicobacter pylori [6], more than 128 µg/mL; in the test with Helicobacter pylori [7] it was more than 128 µg/mL. For the same molecule, the minimum inhibitory concentration (MIC) with Helicobacter pylori [2] is 128 µg/mL (≈ 300 µM); against Helicobacter pylori [3], 128 µg/mL (≈ 300 µM); with Helicobacter pylori [9], 64 µg/mL (≈ 150 µM); against Helicobacter pylori [10], 128 µg/mL (≈ 300 µM). The MIC50 in the test with Helicobacter pylori [4] came to 128 µg/mL (≈ 300 µM). In the test on Helicobacter pylori [4], this molecule came in with an MIC90 of 128 µg/mL (≈ 300 µM). This molecule gave an MBC90 in the test with Helicobacter pylori [8] of more than 128 µg/mL.

As for `COc1ccc(/N=N/c2cc(C(C)C)c(OC(=O)N(C)C)cc2C)cc1`, the MBC in the test on Helicobacter pylori [1] is 64 µg/mL (≈ 180 µM); with Helicobacter pylori [5], 64 µg/mL (≈ 180 µM); in the test with Helicobacter pylori [6], 128 µg/mL (≈ 360 µM); in the test on Helicobacter pylori [7], more than 128 µg/mL. Also, the MIC worked out at 128 µg/mL (≈ 360 µM) against Helicobacter pylori [2], 64 µg/mL (≈ 180 µM) against Helicobacter pylori [3], 128 µg/mL (≈ 360 µM) in the test with Helicobacter pylori [9] and 64 µg/mL (≈ 180 µM) in the test with Helicobacter pylori [10]. This molecule also registered an MIC50 against Helicobacter pylori [4] of more than 128 µg/mL. This molecule also came in with an MIC90 against Helicobacter pylori [4] of 128 µg/mL (≈ 360 µM). Also, the MBC90 with Helicobacter pylori [8] is 128 µg/mL (≈ 360 µM).

As for `COc1ccc(/N=N/c2cc(C(C)C)c(O)cc2C)cc1`, the MBC in the test on Helicobacter pylori [1] amounted to 4 µg/mL (≈ 14.1 µM); with Helicobacter pylori [5], 2 µg/mL (≈ 7.03 µM); with Helicobacter pylori [6], 4 µg/mL (≈ 14.1 µM); with Helicobacter pylori [7], 4 µg/mL (≈ 14.1 µM). For the same molecule, the MIC was found to be 4 µg/mL (≈ 14.1 µM) against Helicobacter pylori [2], 2 µg/mL (≈ 7.03 µM) against Helicobacter pylori [3], 4 µg/mL (≈ 14.1 µM) against Helicobacter pylori [9] and 4 µg/mL (≈ 14.1 µM) in the test with Helicobacter pylori [10]. The molecule also showed an MIC50 in the test with Helicobacter pylori [4] of 4 µg/mL (≈ 14.1 µM). Besides, the MIC90 with Helicobacter pylori [4] was 4 µg/mL (≈ 14.1 µM). In the test on Helicobacter pylori [8], the MBC90 is 4 µg/mL (≈ 14.1 µM).

Turning to `C/C=C/c1ccc(O)c(OC)c1`, the MBC in the test with Helicobacter pylori [1], with Helicobacter pylori [5], in the test with Helicobacter pylori [6], in the test on Helicobacter pylori [7] and in the test on Helicobacter pylori [8] was 32 µg/mL (≈ 195 µM) throughout. Moreover, the MIC in the test with Helicobacter pylori [2], in the test with Helicobacter pylori [3], against Helicobacter pylori [9] and in the test on Helicobacter pylori [10] was 32 µg/mL (≈ 195 µM) in each case. The molecule also registered an MIC50 with Helicobacter pylori [4] of 32 µg/mL (≈ 195 µM). The molecule further returned an MIC90 against Helicobacter pylori [4] of 32 µg/mL (≈ 195 µM).
